From PubChem
NF-kB neuron act: raises NF-kB expression in human neuronal cells; AID 1239; fold change at 12.5 µM; 1.6% of 190,000 active; NF-kB reporter expression; stronger effect = higher value; in the data active = fold change above about 3.3
APP 5'UTR act: activates APP 5'UTR luciferase reporter. SH-SY5Y APP 5'UTR luciferase reporter, luminescence; zero percent = DMSO vehicle wells. activation, % at 2 µM. 1% of 190,000 active. AID 1276;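 active = activation above a set limit, based on mean plus 3 SD of controls, cut at about 140% in these data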
STAT3 act: STAT3 signaling activation; AID 871; activation (% of control), % at 5.6 µM; 0.91% of 190,000 active; U3A cells, IL-6 STAT3-luciferase reporter, luminescence; 100% = signal with IL-6 EC80 alone;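 active = activation above the screen-wide mean of compound activation plus 3 SD, cut at about 130% in these data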
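Test system: human U3A cells carrying STAT3-luciferase construct; control set: IL-6-only wells as 100% reference; timing: compound pre-incubation 1 h before IL-6, then 6 h stimulation at 37 °C; also added: IL-6 stimulus at 33 ng/mL final; evaluation: % activation versus median of IL-6-stimulated wells; detection: reporter luminescence signal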
STAT1 activator: activators of IFN-gamma induced STAT1 signaling | 2.6% of 200,000 active | AID 932 | NIH 3T3 STAT1-luciferase reporter, luminescence; 100% = IFN-gamma alone, no compound | activation (% of control), % at 5.5 µM;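 active = activation above the screen-wide mean activation plus 3 SD, cut at about 130% in these data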
STAT1 inh: reduces IFN-gamma driven STAT1 reporter signal. NIH 3T3 STAT1-luciferase reporter, luminescence. inhibition, % at 5.5 µM. 0.35% of 200,000 active. AID 920;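 active = inhibition above a set limit, the mean inhibition across all tested compounds plus 3 SD, cut at about 34% in these data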
STAT3 blocker: reduces IL-6 driven STAT3 reporter signal | inhibition, % at 5.5 µM | U3A cells, IL-6 STAT3-luciferase reporter, luminescence; host cell line lacks STAT1 | 0.89% of 190,000 active;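 active = inhibition above the mean inhibition across all screened compounds plus 3 SD, cut at about 44% in these data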
Large screens that a line does not name were inactive. Compounds with a hit are over-represented: about 4.9% of the library has one in this group of screens.

O=C(NCCc1nnc2ccc(NCc3cccnc3)nn12)c1ccccc1F	none
COC(=O)c1ccc2nc(-c3ccc(S(C)(=O)=O)cc3)cn2c1	STAT1 activator 139.1
COc1ccc2oc(C(=O)OCc3c(C)noc3C)c(C)c2c1	none
Cc1c(NC(=O)c2cccs2)c(=O)n(-c2ccccc2)n1C	none
Cc1cc(NS(=O)(=O)N(C)C)ccc1C(C)C	none
Cc1cccc(NC(=O)Cc2noc3ccccc23)c1C	none
CCOC(=O)c1ccc(-c2ccc(/C=C(\C#N)C(=O)NCC3CCCO3)o2)cc1 (configuration not stated)	STAT3 act 135.5
[O-]/[N+](=C\c1ccncc1)c1ccc(Br)cc1	NF-kB neuron act 4.5
CNc1nc(C)c(C(=O)OCc2ccccc2)s1	NF-kB neuron act 5
O=C(CN1CCCC1)Nc1ccc(Oc2ccc(NC(=O)CN3CCCC3)cc2)cc1	none
Cc1ccc(S(=O)(=O)N2CCC(C(=O)NNC(=O)c3ccc(F)cc3)CC2)cc1	none
CC(=O)c1cccc(NC(=S)NC(=O)c2ccccc2)c1	NF-kB neuron act 3.77, STAT1 activator 132.7
CCOc1ccc(NC(=O)N2CCC(c3ccc(C)cc3)C2)cc1 (configuration not stated)	none
CC(=O)c1sc(NC(=O)C2(F)C(F)(F)C(F)(F)C(F)(F)C(F)(F)C2(F)F)nc1C	STAT1 inh 37.4, STAT3 blocker 58.4
O=C(CSc1nc2ccccc2c(=O)n1CC1CCCO1)NCc1ccc2c(c1)OCO2 (configuration not stated)	none
O=S(=O)(Nc1ncccn1)c1ccc(-n2cnnn2)cc1	none
CCc1nnc(NC(=O)CSc2nc(C)cc(C)c2C#N)s1	none
CCOC(=O)c1ccc(N/C=C/C(=O)c2ccc(OC)cc2)cc1	none
CCCC(=O)NCc1ccncc1	none
Brc1ccc(Nc2nc(-c3cccnc3)cs2)cc1	STAT3 act 165, STAT1 activator 131
C/C(=N/NC(=O)c1cnccn1)c1cccs1	STAT1 activator 135
O=C1NC(=O)C2C1C(c1cccs1)NN2Cc1ccccc1 (configuration not stated)	none
O=C(/C=C/Nc1ccc(Oc2ccccc2)cc1)c1ccco1	NF-kB neuron act 5.36, APP 5'UTR act 163.8, STAT1 activator 140.1
Cc1ccc(NC(=O)c2cc(NC(=O)C3CC=CCC3C(=O)O)ccc2N2CCOCC2)cc1Cl (configuration not stated)	none
CCCc1nc2ccccc2c(=O)n1-c1ccc(C(=O)OCC)cc1	none
CC(=O)N(CN1C(=O)c2ccccc2C1=O)c1cccc(C)c1	none
c1ccc(CN=C2NN=C(c3ccccc3)CS2)cc1	STAT1 activator 138.5
Clc1ccc(/C=C/c2nc3ccccc3[nH]2)cc1	NF-kB neuron act 3.8, STAT1 inh 53.4, STAT3 blocker 93.5 (no result: APP 5'UTR act)
CC(C)(C)C(=O)Nc1nc(-c2ccc3c(c2)OCO3)cs1	NF-kB neuron act 5.73, APP 5'UTR act 157.4, STAT1 activator 138.8
C/C(=N\NC(=O)c1nn(C)cc1Br)c1ccc(NC(=O)c2ccncc2)cc1	STAT1 activator 131.3
CCOC(=O)CCn1nc(-c2ccc(Cl)cc2)cc1N	STAT1 activator 138.3
COc1ccc(/C=N/NC(=O)COc2cc(C)cc(C)c2)cc1COC(C)=O	none
COc1ccc(Oc2c(C=O)c3ccccc3n2C)cc1	none
O=[N+]([O-])c1ccc2nc(-c3ccccc3)n(OCc3ccc(Cl)cc3)c2c1	NF-kB neuron act 5.11
CCOc1ccc2nc(NC(=O)COC)sc2c1	NF-kB neuron act 4.91, APP 5'UTR act 139.7, STAT1 activator 138.4
Cc1cc2nc(C)n(CCCNC(=O)Nc3ccc(F)cc3)c2cc1C	none
O=C(N/N=C\C=C\c1ccco1)c1cc(-c2ccc3ccccc3c2)n[nH]1	STAT1 activator 132.8
COc1cccc(-c2noc(-c3ccc(Cl)nc3)n2)c1	NF-kB neuron act 4.9, STAT3 act 143.7, STAT1 activator 150.8
Nc1nc(NCc2cccs2)nn1-c1ccccc1	none (no result: NF-kB neuron act)
O=C1CC(c2ccco2)CC2=C1C1c3ccccc3C(=O)N1c1ccccc1N2 (configuration not stated)	NF-kB neuron act 8.45
CN(C)/C=N/c1ncc(C(=O)c2ccc(-c3ccccc3)cc2)s1	none
COCc1cc(N2CCCC2)nc(-c2ccccc2)n1	none
Cn1c(SCc2ccc(F)cc2)nnc1-c1ccccn1	STAT1 activator 139.7
Cn1cccc1CC(=O)NNC(=S)NC(=O)c1ccccc1Br	none
c1cc2c(cc1Nc1nc(-c3ccc4c(c3)OCO4)cs1)OCCO2	STAT1 activator 137.1
CCCCNC(=O)c1ccccc1Cl	none
O=C(Nc1ccc(-c2nc3cccnc3s2)cc1)c1ccc(Br)o1	STAT1 activator 131
N#Cc1nc(-c2ccco2)oc1N1CCC(Cc2ccccc2)CC1	none
Nc1nc(CSC(=S)N2CCCCC2)nc(Nc2ccccc2)n1	STAT1 activator 136
CCOC(=O)c1ccc2nc3c(cc2c1)CCS3	STAT1 activator 135
Clc1ccc(-c2ccnc(-n3cccc3)n2)s1	none
CC(C)NC(=O)c1cc2c(s1)CCCC2	none
CCOC(=O)/C=C/C(=O)N1CCc2ccccc21	none
Cc1ccc([N+](=O)[O-])cc1N/C=C/C(=O)c1ccco1	STAT3 act 134
O=C(Nn1c(SCc2cccc([N+](=O)[O-])c2)nc2ccccc2c1=O)c1ccccc1	STAT1 activator 149.5
CCOC(=O)C(C)N1N=C(/C=C/c2ccc(C)cc2)CCC1=O (configuration not stated)	none
COc1ccc(C(=O)NCC(=O)OCC(=O)NCc2cccs2)cc1	none
COc1cc(NC(=O)c2cc(CC(C)C)on2)c(OC)cc1Cl	STAT3 act 136
Cc1ccccc1NC(=O)/C=C/c1cccs1	STAT1 activator 129.0 (no result: NF-kB neuron act)
CN1c2ccsc2/C(=N/Nc2ccc(F)cc2)CS1(=O)=O	none
Oc1cccc2ccc(/C=C/c3c(F)cccc3Cl)nc12	NF-kB neuron act 5.4, APP 5'UTR act 136
CC(C)(C)C(=O)NC(=S)Nc1ccc(F)cc1	none
O=c1[nH]c2ccccc2cc1-c1noc(-c2cccnc2)n1	none
Cn1c(Oc2ccc(Cl)cc2)c(C=O)c2ccccc21	STAT3 act 141.0
Cc1ccc(NC(=O)c2ccc3nc[nH]c3c2)cc1C	STAT1 activator 142.9
Cc1ccc(C)c(SCc2noc(C(=O)NCC3CCCO3)c2C(=O)O)c1 (configuration not stated)	none
O=C(O)Cn1ncc2ccccc2c1=O	none
FC(F)(F)c1cnc(-c2cnc(-c3ccncc3)nc2)c(Cl)c1	STAT1 activator 140.4
C/C(=N\NC(=O)C1CC1)c1cccs1	none
CC(O)C(O)C(O)C(O)/C=N/NC(=O)c1ccccc1 (configuration not stated)	STAT1 activator 128.8
O=C(COc1ccccc1)Nc1ccccc1Cl	STAT1 activator 132
COc1ccc(CC(=O)Nc2ccc3c(c2)CCC3)cc1	none
